Compounds with a hit are over-represented: about 2.3% of the library has one in this group of screens.
MC4R antag cAMP – MC4R antagonists of cAMP signaling, primary screen, cell-based, TR-FRET, antagonist arm of biased-ligand search | MC4R-expressing cells, MTII-stimulated cAMP, LANCE TR-FRET | 0.48% of 360,000 active | inhibition, % at 6.5 µM | Melanocortin receptor 4 (Homo sapiens), P32245 | AID 540295, 2011;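 active means inhibition above its plate's cutoff, the mean of tested wells on that plate plus 3 SD, cut at about 29% in these data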;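 further: 0% = Melanotan II alone and 100% = Melanotan II plus saturating MCL0020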
Target sequence (P32245 whole entry, looked up): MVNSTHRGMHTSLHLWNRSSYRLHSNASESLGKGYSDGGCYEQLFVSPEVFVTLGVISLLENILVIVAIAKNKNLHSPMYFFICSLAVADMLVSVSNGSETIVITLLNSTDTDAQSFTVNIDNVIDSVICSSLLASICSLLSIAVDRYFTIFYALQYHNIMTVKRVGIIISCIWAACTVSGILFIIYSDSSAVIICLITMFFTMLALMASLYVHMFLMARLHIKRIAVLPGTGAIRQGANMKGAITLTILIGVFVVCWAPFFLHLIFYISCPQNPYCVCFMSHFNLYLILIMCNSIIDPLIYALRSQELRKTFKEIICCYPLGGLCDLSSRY
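Assay system: U2OS-MC4R stable cell line; Also added: Melanotan II; Technique: Eu-cAMP/anti-cAMP TR-FRET, emission 671 nm; Times: 30-min compound, 1-h challenge, 1-h detection, room temperature.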
MsrA act – bovine MsrA enzyme activators, primary screen, biochemical, absorbance, HTS. purified bovine MsrA, absorbance read-out. 0.3% of 360,000 active. Methionine sulfoxide reductase A (Bos taurus). activation, % at 10.6 µM. AID 602163, 2012; in the data active means activation above about 7.5%;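 further: 0% = vehicle and 100% = reference activator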
MsrA inh – bovine MsrA enzyme inhibitors, primary screen, biochemical, absorbance, HTS; purified bovine MsrA, absorbance read-out; inhibition, % at 15.5 µM; 0.75% of 360,000 active; in the data active means inhibition above about 4.5%;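 further: 0% = vehicle wells with enzyme and 100% = reference inhibitor wells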
MC4R barr agon – MC4R agonists recruiting beta-arrestin, primary screen, cell-based, luminescence, agonist arm of biased-ligand search | 0.98% of 360,000 active | Melanocortin receptor 4 (Homo sapiens), P32245 | activation, % at 8.9 µM | U2OS MC4R beta-arrestin complementation; percent of melanotan II response, DMSO zero;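 active means activation above a per-plate cutoff, the mean activation of sample wells on that plate plus 3 SD, cut at about 8% in these data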
Active calls of the source: *.

O=C1NC(=O)c2cc(Br)cc3cccc1c23 was read as MC4R antag cAMP -10.0, MsrA act -3.4, MsrA inh 0.5 and MC4R barr agon 8.9*.
`CCOc1ccc(C(=O)NC(=S)Nc2ccc(N3CCCCC3)cc2)cc1[N+](=O)[O-]` gave MC4R antag cAMP 0.3, MsrA act 1.2, MsrA inh -0.1 and MC4R barr agon 47.2*.
`Cc1cccc(Nc2nc(-c3ccc(O)cc3O)cs2)n1` gave MC4R antag cAMP 11.6, MsrA act -1.4, MsrA inh 2.4 and MC4R barr agon 9.4*.
`COCCn1c(SCC(=O)NC2CCCCC2C)nc2ccccc2c1=O` (stereo not drawn) gave MC4R antag cAMP 6.6, MsrA act -1.8, MsrA inh 0.3 and MC4R barr agon 0.1.
For COc1ccc(Cl)cc1NC(=O)CN(C)C(=O)Cc1ccsc1 the results were MC4R antag cAMP 7.8, MsrA act -2.3, MsrA inh -0.9 and MC4R barr agon -3.3.
Screening CCOC(=O)Nc1nnc(/C=C/c2ccc(OC)cc2)s1 returned MC4R antag cAMP -1.1, MsrA act -5.8, MsrA inh 3.4 and MC4R barr agon -1.6.
CSCc1nc2sc(C(=O)Nc3nc(C)cs3)c(C)c2c(=O)[nH]1 was read as MC4R antag cAMP 16.5, MsrA act -0.6, MsrA inh 2.9 and MC4R barr agon -0.5.
Screening COc1cc(/C=N/N=C2/NC(=O)C(Cc3ccc(F)cc3)S2)ccc1O (stereo not drawn) returned MC4R antag cAMP 2.4, MsrA act -1.6, MsrA inh 4.2 and MC4R barr agon 3.0.
COCC(=O)/C=C1\Sc2ccccc2N1C was read as MC4R antag cAMP 4.0, MsrA act -5.0, MsrA inh 5.1* and MC4R barr agon 1.3.
For Cc1cccc(NC(=O)CSc2nc(C3CC3)nc3ccccc23)c1 the results were MC4R antag cAMP 8.6, MsrA act -1.2, MsrA inh -0.7 and MC4R barr agon 1.7.
Screening COCc1cc(Sc2cccc(Cl)c2Cl)nc(-c2ccccc2)n1 returned MC4R antag cAMP 4.7, MsrA act 22.7*, MsrA inh -1.2 and MC4R barr agon -1.8.
Screening CN(C)C(=O)c1cccc(-c2cnc3c(NC=O)cc(-c4ccc(N(C)C)cc4)cn23)c1 returned MC4R antag cAMP -18.2, MsrA act -0.2, MsrA inh 1.7 and MC4R barr agon 8.6*.
`CC(=O)Nc1cccc(C(=O)OCc2ccc(C(=O)Oc3ccc(Cl)cc3)cc2)c1` gave MC4R antag cAMP 8.0, MsrA act -1.8, MsrA inh -0.4 and MC4R barr agon 13.3*.
Screening CCCc1cc(=O)oc2c(CNc3ccc(OCC)cc3)c(O)ccc12 returned MC4R antag cAMP -2.6, MsrA act -5.2, MsrA inh 0.6 and MC4R barr agon -2.1.
`COC(=O)c1ccc(CSc2nc(C(F)(F)F)c3c(c2C#N)CCC3)o1` gave MC4R antag cAMP 0.7, MsrA act -1.6, MsrA inh 0.8 and MC4R barr agon -0.1.
COc1ccc(/C=C\C(=O)O[C@@H]2C(O)C(O[C@@H]3OC(C)[C@H](O[C@@H]4OCC(O[C@H]5O[C@H](CO)[C@@H](O)C(O)C5O)C(O)C4O)C(O)C3O)[C@H](OC(=O)[C@]34CCC(C)(C)C[C@@H]3C3=CCC5[C@@]6(C)CC(O)C(O[C@@H]7OC(CO)C(O)[C@H](O)[C@H]7O)[C@@](C)(C(=O)O)C6CC[C@@]5(C)[C@]3(CO)CC4)O[C@H]2C)cc1 (stereo partly drawn) was read as MC4R antag cAMP 66.4*, MsrA act -0.4 and MC4R barr agon -0.8.
Screening O=C(O)c1cccc(N2C(=O)C=CC2=O)c1 returned MC4R antag cAMP -1.7, MsrA act -23.8, MsrA inh -1.1 and MC4R barr agon 1.5.
`COc1ccc(-c2nnc3sc(COc4ccc(C)cc4)nn23)cc1` gave MC4R antag cAMP 28.7*, MsrA act -3.9, MsrA inh 0.7 and MC4R barr agon 7.1.
`C=C(C)COc1ccc(-c2[nH]ncc2-c2ccccc2OC)c(O)c1` gave MC4R antag cAMP 1.7, MsrA act 1.8, MsrA inh -0.1 and MC4R barr agon 9.2*.
`CCC1=NN2C(=N)/C(=C\c3cccn3-c3ccc(OC)cc3)C(=O)N=C2S1` gave MC4R antag cAMP 25.7, MsrA act -3.5, MsrA inh 0.7 and MC4R barr agon -1.3.
Screening CC1CC(=O)c2c(cc3c(-c4c(O)cc(O)c5c(O)c6c(cc45)OC(C)CC6=O)c(O)cc(O)c3c2O)O1 (stereo not drawn) returned MC4R antag cAMP 65.2*, MsrA act -3.5 and MC4R barr agon -1.8.
CC1CCN(S(=O)(=O)c2ccc(NC(=O)Cn3nnc(-c4ccccc4)n3)cc2)CC1 was read as MC4R antag cAMP -4.4, MsrA act -1.8, MsrA inh 0.4 and MC4R barr agon 37.3*.
Screening O=C(c1nc2nc(-c3ccccc3)cc(C(F)(F)F)n2n1)N1CCCCC1 returned MC4R antag cAMP 10.4, MsrA act -4.2, MsrA inh 1.0 and MC4R barr agon 0.3.
O=C(CCl)Nc1cccc(Oc2ccccc2)c1 was read as MC4R antag cAMP -4.9, MsrA act -1.5, MsrA inh 0.2 and MC4R barr agon 8.9*.
CC1CCN(C2(O)C(=O)Nc3ccc([N+](=O)[O-])cc32)CC1 (stereo not drawn) was read as MC4R antag cAMP 0.0, MsrA act -13.4, MsrA inh 6.6* and MC4R barr agon -2.8.
`CC1=C(C(=O)Nc2cc(C(=O)N3CCN(c4cccc(C)c4C)CC3)ccc2C)SCCO1` gave MC4R antag cAMP 22.4, MsrA act 0.5, MsrA inh -0.2 and MC4R barr agon -0.5.
For C=C(C)C(O)CC/C(C)=C/Cc1c(O)ccc(C(=O)/C=C/c2ccc(O)cc2)c1O (stereo not drawn) the results were MC4R antag cAMP 11.1, MsrA act -8.2, MsrA inh 1.9 and MC4R barr agon 9.6*.
CN(CC1CCCN(CCc2ccccc2F)C1)C(=O)c1cc2ccccc2o1 (stereo not drawn) was read as MC4R antag cAMP 1.7, MsrA act 0.0, MsrA inh -1.2 and MC4R barr agon -0.1.
CCN1CCN(Cc2c(C(=O)N/N=C(\C)c3ccc(Cl)cc3)nnn2-c2nonc2N)CC1 was read as MC4R antag cAMP 9.0, MsrA act -4.5, MsrA inh -1.0 and MC4R barr agon -0.5.
For CCOc1ccc(NC(=O)CSCC(=O)O)cc1 the results were MC4R antag cAMP -1.7, MsrA act 0.7, MsrA inh 0.6 and MC4R barr agon -1.3.
Cc1c2cnn(CC(=O)Nc3c(F)c(F)cc(F)c3F)c(=O)c2c(C)n1Cc1ccccc1F was read as MC4R antag cAMP 22.0, MsrA act -2.6, MsrA inh -0.6 and MC4R barr agon 25.1*.
`COc1cc(/C=C(\C#N)c2nnc(N3CCOCC3)n2-c2ccccc2)ccc1O` gave MC4R antag cAMP -14.0, MsrA act -10.4, MsrA inh 4.6* and MC4R barr agon 2.5.
For O=C(Oc1ccc(C(=S)N2CCCCC2)cc1)c1ccccc1 the results were MC4R antag cAMP -12.7, MsrA act -11.1, MsrA inh 2.1 and MC4R barr agon -0.7.

Screens as filed in PubChem BioAssay.
